Data taken from PubChem BioAssay.
Records with an inconclusive call do not appear.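 Rule for the calls, unless noted: active = viability at or below 27.92% in each of two runs, the all-compound median minus 4 SD; inconclusive = no clear call, values can overlap the other calls; inactive = the rest.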

Experiments:
[1] = S. cerevisiae growth inhibition in permissive medium (OD615), pilot counter-assay for S. cerevisiae lifespan shortening project, permissive growth control (AID 705;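 active = growth inhibition above 25% in both replicates, a cutoff set 3 SD above the mean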); conditions: OD615, 24 h, at 10 µM, hits give high values
Method in brief: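 System: Engineered DeaD yeast | Buffer or medium: SC raffinose/galactose permissive medium | Doses: 10 µM single dose, 0.25% DMSO | Times: 24 h exposure, 30 °C | Measured by: OD615 turbidity read | Read-out: Yeast growth inhibition indicated by reduced 24 h OD615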

[2] = S. cerevisiae growth inhibition in restrictive medium, OD615, pilot screen, restrictive growth control, yeast lifespan reduction project (AID 706;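 active = growth inhibition above a set limit, 3 SD over mean compound inhibition, in both replicates, cut at about 43% in these data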;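 note: modified DeaD lifespan yeast strain shifted to restrictive glucose medium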); conditions: OD615, 48 h, at 10 µM, hits give high values
Method in brief: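 Assay system: engineered S. cerevisiae DeaD strain; Buffer or medium: CSMM-D glucose medium; Dosing: 10 µM compound, 0.25% DMSO; Times: cell pre-growth 4 h, compound exposure 48 h, 30 °C; Detection: absorbance (optical density) measured at 615 nm.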

[3] = doxorubicin toxicity protection in MRP-1 cells – H69AR cells, CellTiter-Glo, duplicate, MRP-1 activator project, pilot screen (AID 807;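 active = viability increase at or above a cutoff of the median across tested compounds plus 3 SD, cut at about 8.5% in these data, passing the limit was not always enough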;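 note: compound pretreatment 18-22 h then 72 h combined with doxorubicin; 0% = doxorubicin alone and 100% = vehicle without doxorubicin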); conditions: H69AR viability with doxorubicin, CellTiter-Glo luminescence; at 10 µM; hits give high values
[4] = viability of HCT116 without oncogenic beta-catenin – human colon tumor cells, pilot screen (AID 823;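 active = cell viability at or below a set limit in both duplicate runs, the limit being the all-compound median minus 4 SD, cut at about 23% in these data, passing the limit was not always enough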;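 note: 0% = wells killed by 20 µM Hyamine and 100% = untreated DMSO cell wells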); conditions: HCT116 beta-catenin knockout viability, CellTiter-Glo, 60 h; at 10 µM; hits give low values
[5] = viability of PTEN-null HCT116 cells – cell-based, HCT116 clonal line, CellTiter-Glo, pilot screen (AID 824); conditions: HCT116 PTEN-deleted viability, 60 h, at 10 µM, hits give low values;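 note: 0% = 20 µM Hyamine control and 100% = vehicle cell control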
[6] = RAM pathway blockade in budding yeast – dse1pr::URA3 reporter, 5-FOA selection, pilot screen (AID 869;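 active = inhibition over a set limit, the all-compound mean plus 3 SD, in both replicate runs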;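 note: 0% = DMSO wells with no growth and 100% = 10 µM 1-NA-PP1 with full growth; RAM network block rescues cells from 5-FOA so hits raise OD615 growth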); conditions: S. cerevisiae dse1pr::URA3 5-FOA growth, OD615, 2 d; at 10 µM; hits give high values; strain carries analog-sensitive mutant Cbk1 kinase
[7] = RAM signaling pathway blockade in yeast – S. cerevisiae, Pdr1DBD-CYC8 efflux-inhibited sensitized strain, primary screen (AID 1298;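 active = RAM network inhibition above 8.4% in each of two replicates, 3 SD over the compound average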;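 note: 0% = DMSO untreated cells without growth and 100% = 10 µM 1-NA-PP1 full growth; higher means more yeast growth rescued from 5-FOA killing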); conditions: S. cerevisiae cbk1-as DSE1-URA3 strain, 5-FOA growth OD615, 2 d; at 50 µM; hits give high values

Cc1ccccc1CNc1nc(N)n(-c2ccccc2)n1
inactive: growth inhibition [1] -0.29% | growth inhibition [2] 2.71% | viability increase [3] -1.74% | viability [4] 104% | viability [5] 98.1% | inhibition [6] 0.48% | RAM network inhibition [7] 4.87%

Cc1noc(C)c1S(=O)(=O)NCc1ccc2c(c1)OCO2
inactive: growth inhibition [1] -1.3% | growth inhibition [2] -6.16% | viability increase [3] -1.12% | viability [4] 97.5% | viability [5] 93.6% | inhibition [6] 2.77% | RAM network inhibition [7] 0.27%

CN1C(=O)NC(c2ccccc2)C2=C1CN(Cc1ccco1)C2=O (stereo not drawn)
inactive: growth inhibition [1] -6.95% | growth inhibition [2] -14.4% | viability increase [3] -2.48% | viability [4] 90.4% | viability [5] 89.7% | inhibition [6] 1.47% | RAM network inhibition [7] 3%

CCOC(=O)N1CCC(NC(=O)CN2C(=O)CSc3nc(C)cc(C)c32)CC1
inactive: growth inhibition [1] -8.91% | growth inhibition [2] 6.29% | viability increase [3] -0.46% | viability [4] 109% | viability [5] 97.7% | inhibition [6] -0.65% | RAM network inhibition [7] 0.43%

COc1ccc(NC(C)=O)cc1NC(=O)CSc1nnc(-c2cccnc2)n1C
inactive: growth inhibition [1] -5.75% | growth inhibition [2] -0.47% | viability increase [3] -0.83% | viability [4] 104% | viability [5] 100% | inhibition [6] 0.485% | RAM network inhibition [7] 1.19%

COc1cc(OC)cc(-c2cc(NC(C)=O)n[nH]2)c1
inactive: growth inhibition [1] -4.33% | growth inhibition [2] 6.38% | viability increase [3] -3.17% | viability [4] 90.8% | viability [5] 91.3% | inhibition [6] 0.965% | RAM network inhibition [7] 4.1%

CCCC(=O)OCCNC(=O)c1cc2ccccc2oc1=O
inactive: growth inhibition [1] -4.39% | growth inhibition [2] 2.19% | viability increase [3] -0.74% | viability [4] 102% | viability [5] 90.2% | inhibition [6] 0.64% | RAM network inhibition [7] 2.41%

Cc1c(C(=O)Nc2ccc(F)cc2)oc2ccc(S(=O)(=O)N3CCCC3)cc12
inactive: growth inhibition [1] -14.8% | growth inhibition [2] -6.18% | viability increase [3] -2.04% | viability [4] 101% | viability [5] 96% | inhibition [6] 3.88% | RAM network inhibition [7] 3%

CCOC(=O)C1=C(C)Nc2nc(SCc3cccnc3)nn2C1c1ccc(OC)cc1 (stereo not drawn)
inactive: growth inhibition [1] -6.41% | growth inhibition [2] 2.46% | viability increase [3] -2.64% | viability [4] 98.7% | viability [5] 89% | inhibition [6] 0.58% | RAM network inhibition [7] 4.49%

Cc1ccc(-c2nc(CS(=O)CC(=O)NC3CCCC3)c(C)o2)cc1 (stereo not drawn)
inactive: growth inhibition [1] 5.52% | growth inhibition [2] 2.53% | viability increase [3] -4.16% | viability [4] 92.9% | viability [5] 91.4% | inhibition [6] 1.08% | RAM network inhibition [7] 5.29%

Cc1ccc(-c2nc(C#N)c(NCCN3CCCCC3)o2)cc1
inactive: growth inhibition [1] 12.4% | growth inhibition [2] -1.35% | viability increase [3] -3.34% | viability [4] 92.5% | viability [5] 92.5% | inhibition [6] 1.4% | RAM network inhibition [7] -1.13%

COc1ccc(CCNC(=O)Cc2cc(=O)[nH]c(=O)[nH]2)cc1OC
inactive: growth inhibition [1] 6.42% | growth inhibition [2] 3% | viability increase [3] -0.97% | viability [4] 96.7% | viability [5] 97.6% | inhibition [6] 1.35% | RAM network inhibition [7] 1.23%

CCN1CCN(C(=O)Cn2c(=O)sc3ccccc32)CC1
inactive: growth inhibition [1] -10.6% | growth inhibition [2] 4.76% | viability increase [3] -2.64% | viability [4] 107% | viability [5] 96.6% | inhibition [6] -0.225% | RAM network inhibition [7] 0.05%

CC(=O)NC(CCS(C)(=O)=O)C(=O)Nc1cc(Cl)ccc1Cl (stereo not drawn)
inactive: growth inhibition [1] -14.6% | growth inhibition [2] -17.2% | viability increase [3] 0.37% | viability [4] 105% | viability [5] 92% | inhibition [6] 2.08% | RAM network inhibition [7] 2.67%

Cc1cccc(CSc2nnc(-c3ccccn3)n2N)c1
inactive: growth inhibition [1] -6.39% | growth inhibition [2] 14.2% | viability increase [3] -2.01% | viability [4] 103% | viability [5] 94.4% | inhibition [6] 0.655% | RAM network inhibition [7] 0.89%

COc1ccc(Cn2c(=O)[nH]c3cc(C(=O)NCCCN4CCCC4=O)ccc3c2=O)cc1
inactive: growth inhibition [1] -17.7% | growth inhibition [2] -12.3% | viability increase [3] 0.19% | viability [4] 91.6% | viability [5] 90.4% | inhibition [6] 0.92% | RAM network inhibition [7] 1.36%

CC1CCCC(C)N1CCCNC(=O)Cn1cc2c(n1)CCCC2 (stereo not drawn)
inactive: growth inhibition [1] 9.32% | growth inhibition [2] 6.46% | viability increase [3] -1.41% | viability [4] 95.7% | viability [5] 92.5% | inhibition [6] -0.06% | RAM network inhibition [7] 6.61%

O=C1C2CCCN2C(c2ccccc2)N1c1ccc(F)cc1 (stereo not drawn)
inactive: growth inhibition [1] -1.42% | growth inhibition [2] 3.23% | viability increase [3] -2.06% | viability [4] 96.9% | viability [5] 89.3% | inhibition [6] 2.05% | RAM network inhibition [7] 2.34%

COCCOC(=O)C1=C(C)NC(=O)NC1C1CC=CCC1 (stereo not drawn)
inactive: growth inhibition [1] -6.74% | growth inhibition [2] -6.73% | viability increase [3] 0.63% | viability [4] 91.5% | viability [5] 101% | inhibition [6] 1.45% | RAM network inhibition [7] 5.08%

COc1ccc(NC(=O)Nc2nnc(N3CCC(C)CC3)s2)cc1OC
inactive: growth inhibition [1] -8.13% | growth inhibition [2] -23% | viability increase [3] -4.49% | viability [4] 107% | viability [5] 98.1% | inhibition [6] 1.59% | RAM network inhibition [7] 1.42%

CC(c1cccnc1)N(C(=O)Nc1ccccc1)C1CCCCC1 (stereo not drawn)
inactive: growth inhibition [1] -1.48% | growth inhibition [2] -10.8% | viability increase [3] -2.35% | viability [4] 92.1% | viability [5] 91.6% | inhibition [6] 1.96% | RAM network inhibition [7] 5.08%

COC(=O)c1ccc(C2C(C(C)=O)=C(C)Nc3ncnn32)cc1 (stereo not drawn)
inactive: growth inhibition [1] -8.45% | growth inhibition [2] 9.82% | viability increase [3] -1.07% | viability [4] 108% | viability [5] 98.7% | inhibition [6] 1.9% | RAM network inhibition [7] 2.09%

c1ccc2c(c1)CCN(CCCNc1nc3ccccc3n3cnnc13)C2
inactive: growth inhibition [1] -9.84% | growth inhibition [2] -12.9% | viability increase [3] -4.17% | viability [4] 91.3% | viability [5] 97.1% | inhibition [6] 1.18% | RAM network inhibition [7] -1.09%

COc1ccccc1NC(=O)c1c(NC(=O)c2ccco2)sc2c1CCC2
inactive: growth inhibition [1] -9.49% | growth inhibition [2] -18.1% | viability increase [3] -2.92% | viability [4] 80.2% | viability [5] 72% | inhibition [6] 2.31% | RAM network inhibition [7] 2.6%
